Results from ChEMBL document CHEMBL1137378, “Antibacterial agent discovery using thymidylate synthase biolibrary screening” (J Med Chem, 2006).
In brackets after ≈: the same amount, converted by molar mass.

Columns and labels:
Enterococcus faecalis = experiment: Antibacterial activity against Enterococcus faecalis ATCCC29212; type: functional
Method in brief: (§1)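 Wild-type strain panel (18 Gram-positive and Gram-negative strains). Bacteria grown in Mueller-Hinton broth at 37 °C for 24 h. Exponentially growing cultures diluted in sterile liquid medium to a final inoculum of about 1 × 10⁴ CFU/mL, then exposed to increasing compound concentrations. MIC taken as the lowest concentration with no evident bacterial growth.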

Escherichia coli [1] = experiment: Antibacterial activity against Escherichia coli 256; type: functional; method in brief: as §1
Escherichia coli [2] = experiment: Antibacterial activity against Escherichia coli 292; type: functional; method in brief: as §1
Vero [3] = experiment: Cytotoxicity against Vero cells measured as percent of cell growth at 25 mg/L relative to control by MTT assay; type: functional, Chlorocebus sabaeus
Method in brief: (§2)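 VERO cells grown in MEM with 5% heat-inactivated (56 °C, 30 min) FCS, penicillin, streptomycin and L-glutamine. Cultures were watched for 2 days and live cells counted. Cells were then exposed to increasing compound concentrations; wells with cells only served as control. After 24 h, mitochondrial dehydrogenase activity was read by MTT. Trypan blue exclusion was also run.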

Vero [4] = experiment: Cytotoxicity against Vero cells measured as percent of cell growth at 12.05 mg/L relative to control by MTT assay; type: functional, Chlorocebus sabaeus; method in brief: as §2
Vero [5] = experiment: Cytotoxicity against Vero cells measured as percent of cell growth at 6.25 mg/L relative to control by MTT assay; type: functional, Chlorocebus sabaeus; method in brief: as §2
Vero [6] = experiment: Cytotoxicity against Vero cells measured as percent of cell growth at 3.12 mg/L relative to control by MTT assay; type: functional, Chlorocebus sabaeus; method in brief: as §2
Dihydrofolate reductase = target: T1, Dihydrofolate reductase (Homo sapiens, UniProt P00374); experiment: Inhibition of human dihydrofolate reductase
T1 sequence (P00374 whole entry): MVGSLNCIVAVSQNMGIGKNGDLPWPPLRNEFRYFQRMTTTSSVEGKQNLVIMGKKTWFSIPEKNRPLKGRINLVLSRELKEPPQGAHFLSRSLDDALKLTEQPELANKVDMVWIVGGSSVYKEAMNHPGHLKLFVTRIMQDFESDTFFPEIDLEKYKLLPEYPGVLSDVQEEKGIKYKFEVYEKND
Method in brief: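 Purified human DHFR assayed spectrophotometrically at 25 °C by the fall in A340 on DHF reduction. Ki from steady-state kinetics.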

Listeria monocytogenes [7] = experiment: Antibacterial activity against Listeria monocytogenes 3; type: functional; method in brief: as §1
Listeria monocytogenes [8] = experiment: Antibacterial activity against Listeria monocytogenes 4; type: functional; method in brief: as §1
Listeria monocytogenes [9] = experiment: Antibacterial activity against Listeria monocytogenes 5; type: functional; method in brief: as §1
Listeria monocytogenes [10] = experiment: Antibacterial activity against Listeria monocytogenes 6; type: functional; method in brief: as §1
Listeria monocytogenes [11] = experiment: Antibacterial activity against Listeria monocytogenes 7; type: functional; method in brief: as §1
Listeria monocytogenes [12] = experiment: Antibacterial activity against Listeria monocytogenes 8; type: functional; method in brief: as §1
Listeria monocytogenes [13] = experiment: Antibacterial activity against Listeria monocytogenes ATCC 4428; type: functional; method in brief: as §1
Staphylococcus aureus [14] = experiment: Antibacterial activity against Staphylococcus aureus 341; type: functional; method in brief: as §1
Staphylococcus aureus [15] = experiment: Antibacterial activity against Staphylococcus aureus 343; type: functional; method in brief: as §1
Staphylococcus aureus [16] = experiment: Antibacterial activity against Staphylococcus aureus K28; type: functional; method in brief: as §1
Staphylococcus aureus [17] = experiment: Antibacterial activity against Staphylococcus aureus ATCC 29213; type: functional; method in brief: as §1
[18] = system: Staphylococcus haemolyticus; experiment: Antibacterial activity against Staphylococcus haemolyticus ATCC 2997; type: functional; method in brief: as §1
[19] = system: Staphylococcus saprophyticus; experiment: Antibacterial activity against Staphylococcus saprophyticus ATCC 15305; type: functional; method in brief: as §1
Citrobacter = experiment: Antibacterial activity against Citrobacter 224; type: functional; method in brief: as §1
Streptococcus = experiment: Antibacterial activity against Streptococcus 42; type: functional; method in brief: as §1
Vero [20] = experiment: Cytotoxicity against Vero cells measured as percent of cell growth at 50 mg/L relative to control by MTT assay; type: functional, Chlorocebus sabaeus; method in brief: as §2
[21] = system: Staphylococcus epidermidis; experiment: Antibacterial activity against multiresistant Staphylococcus epidermidis 39; type: functional
Method in brief: (§3)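 Clinical multidrug-resistant isolates from hospitalized patients' blood or urine. Bacteria grown in Mueller-Hinton broth at 37 °C for 24 h. Exponential-phase cultures diluted in sterile liquid medium to a final inoculum of about 1 × 10⁴ CFU/mL, then exposed to increasing compound concentrations. Inhibitor stocks in DMSO. MIC (µg/mL) taken as the lowest concentration with no evident bacterial growth.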

[22] = system: Staphylococcus epidermidis; experiment: Antibacterial activity against multiresistant Staphylococcus epidermidis 42; type: functional
[23] = system: Staphylococcus epidermidis; experiment: Antibacterial activity against multiresistant Staphylococcus epidermidis 33; type: functional
Vero [24] = experiment: Cytotoxicity against Vero cells measured as percent of cell growth at 1.56 mg/L relative to control by MTT assay; type: functional, Chlorocebus sabaeus; method in brief: as §2
[25] = system: Staphylococcus epidermidis; experiment: Antibacterial activity against multiresistant Staphylococcus epidermidis 45; type: functional; method in brief: as §3
[26] = system: Staphylococcus epidermidis; experiment: Antibacterial activity against multiresistant Staphylococcus epidermidis […]; type: functional
[27] = system: Staphylococcus epidermidis; experiment: Antibacterial activity against multiresistant Staphylococcus epidermidis 30; type: functional; method in brief: as §3
[28] = system: Staphylococcus epidermidis; experiment: Antibacterial activity against multiresistant Staphylococcus epidermidis 32; type: functional; method in brief: as §3
[29] = system: Staphylococcus epidermidis; experiment: Antibacterial activity against multiresistant Staphylococcus epidermidis 50; type: functional; method in brief: as §3
[30] = system: Staphylococcus epidermidis; experiment: Antibacterial activity against multiresistant Staphylococcus epidermidis 21; type: functional; method in brief: as §3
[31] = system: Staphylococcus epidermidis; experiment: Antibacterial activity against multiresistant Staphylococcus epidermidis 48; type: functional; method in brief: as §3
[32] = system: Staphylococcus epidermidis; experiment: Antibacterial activity against multiresistant Staphylococcus epidermidis 36; type: functional; method in brief: as §3
Staphylococcus aureus [33] = experiment: Antibacterial activity against multiresistant Staphylococcus aureus 27; type: functional; method in brief: as §3
Staphylococcus aureus [34] = experiment: Antibacterial activity against multiresistant Staphylococcus aureus 15; type: functional; method in brief: as §3
Staphylococcus aureus [35] = experiment: Antibacterial activity against multiresistant Staphylococcus aureus 17; type: functional; method in brief: as §3
[36] = system: Staphylococcus haemolyticus; experiment: Antibacterial activity against multiresistant Staphylococcus haemolyticus 51; type: functional; method in brief: as §3
[37] = system: Staphylococcus haemolyticus; experiment: Antibacterial activity against multiresistant Staphylococcus haemolyticus 56; type: functional; method in brief: as §3
Enterococcus faecium [38] = experiment: Antibacterial activity against multiresistant Enterococcus faecium 52; type: functional; method in brief: as §3
Enterococcus faecium [39] = experiment: Antibacterial activity against multiresistant Enterococcus faecium 28; type: functional; method in brief: as §3
Enterococcus faecium [40] = experiment: Antibacterial activity against multiresistant Enterococcus faecium 57; type: functional; method in brief: as §3
Enterococcus faecium [41] = experiment: Antibacterial activity against multiresistant Enterococcus faecium 6; type: functional; method in brief: as §3
Enterococcus gallinarum [42] = experiment: Antibacterial activity against multiresistant Enterococcus gallinarum 37; type: functional; method in brief: as §3
Enterococcus gallinarum [43] = experiment: Antibacterial activity against multiresistant Enterococcus gallinarum 64; type: functional; method in brief: as §3
Staphylococcus aureus [44] = experiment: Antibacterial activity against multiresistant Staphylococcus aureus 9; type: functional; method in brief: as §3

Q: With `O=C1OC(c2ccc(O)c(Cl)c2)(c2ccc(O)c(Cl)c2)c2cccc3cccc1c23` as the molecule, how does the MIC (Enterococcus faecalis) read?
A: The MIC was 10 µg/mL (≈ 22.9 µM).

Q: And the MIC (Escherichia coli [1])?
A: Its MIC is over 25 µg/mL.

Q: And the MIC (Escherichia coli [2])?
A: Its MIC is over 25 µg/mL.

Q: And the Activity (Vero [3])?
A: The Activity was 70%.

Q: And the Activity (Vero [4])?
A: The Activity was 90%.

Q: What about the Activity (Vero [5]) of the same molecule?
A: Its Activity is 90%.

Q: And the Activity (Vero [6])?
A: The Activity was 90%.

Q: And the Ki (Dihydrofolate reductase)?
A: Its Ki is 5.2 µM.

Q: What about the MIC (Listeria monocytogenes [7]) of the same molecule?
A: Its MIC is 2.5 µg/mL (≈ 5.72 µM).

Q: And the MIC (Listeria monocytogenes [8])?
A: The MIC was 10 µg/mL (≈ 22.9 µM).

Q: What about the MIC (Listeria monocytogenes [9]) of the same molecule?
A: Its MIC is 5 µg/mL (≈ 11.4 µM).

Q: What about the MIC (Listeria monocytogenes [10]) of the same molecule?
A: Its MIC is 10 µg/mL (≈ 22.9 µM).

Q: And the MIC (Listeria monocytogenes [11])?
A: Its MIC is 5 µg/mL (≈ 11.4 µM).

Q: What about the MIC (Listeria monocytogenes [12]) of the same molecule?
A: The MIC was 5 µg/mL (≈ 11.4 µM).

Q: What about the MIC (Listeria monocytogenes [13]) of the same molecule?
A: The MIC was 5 µg/mL (≈ 11.4 µM).

Q: What about the MIC (Staphylococcus aureus [14]) of the same molecule?
A: Its MIC is 5 µg/mL (≈ 11.4 µM).

Q: What about the MIC (Staphylococcus aureus [15]) of the same molecule?
A: The MIC was 5 µg/mL (≈ 11.4 µM).

Q: What about the MIC (Staphylococcus aureus [16]) of the same molecule?
A: Its MIC is over 25 µg/mL.

Q: What about the MIC (Staphylococcus aureus [17]) of the same molecule?
A: Its MIC is 5 µg/mL (≈ 11.4 µM).

Q: What about the MIC [18] of the same molecule?
A: Its MIC is 2.5 µg/mL (≈ 5.72 µM).

Q: And the MIC [19]?
A: Its MIC is 2.5 µg/mL (≈ 5.72 µM).

Q: What about the MIC (Citrobacter) of the same molecule?
A: Its MIC is over 25 µg/mL.

Q: What about the MIC (Streptococcus) of the same molecule?
A: Its MIC is 5 µg/mL (≈ 11.4 µM).

Q: What about the Activity (Vero [20]) of the same molecule?
A: Its Activity is 58%.

Q: And the MIC [21]?
A: The MIC was 2.5 µg/mL (≈ 5.72 µM).

Q: And the MIC [22]?
A: Its MIC is 5 µg/mL (≈ 11.4 µM).

Q: And the MIC [23]?
A: The MIC was over 65 µg/mL.

Q: What about the Activity (Vero [24]) of the same molecule?
A: Its Activity is 90%.

Q: And the MIC [25]?
A: Its MIC is over 65 µg/mL.

Q: And the MIC [26]?
A: The MIC was over 65 µg/mL.

Q: And the MIC [27]?
A: Its MIC is over 65 µg/mL.

Q: What about the MIC [28] of the same molecule?
A: Its MIC is over 65 µg/mL.

Q: And the MIC [29]?
A: The MIC was over 65 µg/mL.

Q: And the MIC [30]?
A: Its MIC is over 65 µg/mL.

Q: And the MIC [31]?
A: Its MIC is over 65 µg/mL.

Q: What about the MIC [32] of the same molecule?
A: Its MIC is over 65 µg/mL.

Q: What about the MIC (Staphylococcus aureus [33]) of the same molecule?
A: The MIC was over 65 µg/mL.

Q: What about the MIC (Staphylococcus aureus [34]) of the same molecule?
A: The MIC was over 65 µg/mL.

Q: What about the MIC (Staphylococcus aureus [35]) of the same molecule?
A: The MIC was over 65 µg/mL.

Q: And the MIC [36]?
A: Its MIC is over 65 µg/mL.

Q: And the MIC [37]?
A: The MIC was over 65 µg/mL.

Q: What about the MIC (Enterococcus faecium [38]) of the same molecule?
A: The MIC was over 65 µg/mL.

Q: And the MIC (Enterococcus faecium [39])?
A: The MIC was over 75 µg/mL.

Q: What about the MIC (Enterococcus faecium [40]) of the same molecule?
A: Its MIC is 10 µg/mL (≈ 22.9 µM).

Q: And the MIC (Enterococcus faecium [41])?
A: Its MIC is 10 µg/mL (≈ 22.9 µM).

Q: And the MIC (Enterococcus gallinarum [42])?
A: The MIC was 10 µg/mL (≈ 22.9 µM).

Q: And the MIC (Enterococcus gallinarum [43])?
A: The MIC was 2.5 µg/mL (≈ 5.72 µM).

Q: What about the MIC (Staphylococcus aureus [44]) of the same molecule?
A: The MIC was over 65 µg/mL.
